For orientation: inhibition in vivo means the percentage by which the read-out fell short of the control. What is called IC50 is the concentration that inhibits the measured activity by half. For orientation: half-life means the time in which the quantity being followed falls by half. Read a high half-life as slow decline.

The values below come from ChEMBL document CHEMBL4043282, “Discovery of the First Potent, Selective, and Orally Bioavailable Signal Peptide Peptidase-Like 2a (SPPL2a) Inhibitor Displaying Pronounced Immunomodulatory Effects In Vivo” (J Med Chem, 2018).

A short description of data set [1]: Total concentration in Lewis rat blood at 30 mg/kg, po bid after 24 hrs by LC/MS/MS analysis. It counts as ADME, organism-based. The following applies: read-out: Drug uptake.
Data set [2] has as its system Mus musculus. As to the kind of experiment: In vivo inhibition of SPPL2a in mouse assessed as accumulation of CD74/p8 in splenocyte lysate at 10 mg/kg administered via oral gavage as single dose measured 16 hrs post dose by Western blot method relative to control. It counts as functional. The procedure, abridged: (§1)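 Mice gavaged in 0.5% MC:0.5% Tween or PEG:D5W 3:1. Spleens dissociated, red cells lysed with ACK, 1 × 10^6 cells lysed with protease inhibitors; 18 μg lysate on 10% gel, blotted, CD74 full length and p8 detected with rat anti-mouse CD74 In-1 and Alexa488 anti-rat IgG, LiCor scan; p8/full-length ratio expressed as percent of reference compound ratio.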
A general note: In western blotting, separated proteins are transferred to a membrane and probed.

Data set [3] in a line: Inhibition of human SPP expressed in human U2OS cells using EGFP-labeled EnvSigSeq-SEAP as substrate after 24 hrs by Hoechst staining based high content imaging assay. It counts as cell-based. The method, boiled down: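 Stable U-2 OS lines expressing human SPPL2a, SPPL2b or SPP constitutively (mouse SPPL2a line analogous, mouse TNFα(aa1-77)-NTF-EGFP-NLS) with doxycycline-inducible EGFP substrate. 3000 cells/well, 3−4 h, then 11-point inhibitor 100 μM to 1 nM, 0.9% DMSO, 5 μg/mL doxycycline, 24 h 37 °C. PFA fixed, Hoechst nuclei; nuclear minus cytoplasmic EGFP intensity; inhibition vs 0.5 μM reference and DMSO; IC50 by nonlinear regression.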

Data set [4] concerns Mus musculus. As to the kind of experiment: Immunomodulatory activity in mouse assessed as reduction in follicular B cells in splenocyte at 3 to 30 mg/kg administered via oral gavage bid at 8 and 16 hrs dosing interval between first and second dose respectively for 11 days measured 16 hrs post last dose on day 12 by flow cytometry. It counts as functional, organism-based. The method, boiled down:
(§2)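 Mice gavaged with compound in 0.5% MC:0.5% Tween or PEG:D5W 3:1. Spleens dissociated in GentleMACS, filtered at 40 μm, ACK red-cell lysis, counted; 1 × 10^6 splenocytes stained 30 min on ice in HBSS/2% FBS/5 mM EDTA with antimouse panels for B-cell subsets (B220, CD21, CD23, IgM, IgD) or dendritic cells (PDCA1, CD11c, MHCII, lineage markers); analyzed on Fortessa flow cytometer.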

The test system of a further data set is Rattus norvegicus. Kind of data set: In vivo inhibition of SPPL2a in Lewis rat assessed as accumulation of CD74/p8 in blood at 1 mg/kg first dose administered via oral gavage followed by second dose after 8 hrs measured 16 hrs post second dose by Western blot method. It counts as functional, organism-based. The method, boiled down: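 Rat blood (200 μL) red cells lysed with RBC lysis buffer three times, pellet lysed in Tris pH 6.8/NaCl/EDTA/Triton X-100/deoxycholate with protease inhibitors; Western blot for CD74/p8 with affinity-purified antibody specific for rat CD74/p8 at 1:200.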

Data set [5] concerns the target T1, Signal peptide peptidase-like 2A (Mus musculus) (UniProt Q9JJF9).
T1 sequence (whole entry): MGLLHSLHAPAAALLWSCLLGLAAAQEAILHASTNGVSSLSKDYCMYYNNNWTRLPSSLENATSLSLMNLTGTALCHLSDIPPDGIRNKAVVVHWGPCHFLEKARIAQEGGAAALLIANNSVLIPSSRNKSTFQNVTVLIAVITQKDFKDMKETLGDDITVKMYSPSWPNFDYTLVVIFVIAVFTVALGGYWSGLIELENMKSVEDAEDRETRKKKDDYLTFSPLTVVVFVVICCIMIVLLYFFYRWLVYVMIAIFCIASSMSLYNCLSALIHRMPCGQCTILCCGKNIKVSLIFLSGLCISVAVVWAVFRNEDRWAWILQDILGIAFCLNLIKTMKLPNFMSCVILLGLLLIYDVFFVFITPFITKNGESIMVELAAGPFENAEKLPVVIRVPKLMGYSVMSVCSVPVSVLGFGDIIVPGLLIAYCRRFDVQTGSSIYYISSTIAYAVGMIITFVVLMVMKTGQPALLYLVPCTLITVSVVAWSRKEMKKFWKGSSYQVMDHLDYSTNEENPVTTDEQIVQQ
The following applies: 2 uM.

The nature of data set [6]: Drug uptake in Lewis rat spleen at 3 mg/kg, po bid after 24 hrs by LC/MS/MS analysis. To be noted: read-out: Drug uptake. It counts as ADME, organism-based.
Data set [7] deals with Mus musculus. As to the kind of experiment: In vivo inhibition of SPPL2a in mouse assessed as accumulation of CD74/p8 in splenocyte lysate at 1 to 3 mg/kg administered via oral gavage as single dose measured 16 hrs post dose by Western blot method. It counts as functional, organism-based. The procedure, abridged:
as §1

Data set [8] relates to Mus musculus. As to the kind of experiment: In vivo inhibition of SPPL2a in mouse assessed as accumulation of CD74/p8 in splenocyte lysate at 40 mg/kg administered via oral gavage as single dose measured 16 hrs post dose by Western blot method. It counts as functional, organism-based. The procedure, abridged: as §1
Data set [9] in a line: Total plasma concentration in mouse at 30 mg/kg administered via oral gavage measured after 16 hrs post dose by LC/MS/MS analysis. It counts as ADME, organism-based. The method, boiled down: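 Mice dosed by oral gavage in 0.5% MC:0.5% Tween or PEG:D5W 3:1. 50 μL blood taken retro-orbitally into LiHep tubes; in chronically dosed animals the trough sample came before the morning dose. Kept on ice, plasma separated by centrifugation at 2823g, 5 min, stored at −20 °C until analysis.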

In data set [10] the test system is Mus musculus. As to the kind of experiment: Immunomodulatory activity in mouse assessed as reduction in plasmacytoid dendritic cells in splenocyte at 3 to 30 mg/kg administered via oral gavage bid at 8 and 16 hrs dosing interval between first and second dose respectively for 11 days measured 16 hrs post last dose on day 12 by B220 staining based flow cytometry. It counts as functional, organism-based. The method, boiled down: as §2
(In general: In flow cytometry, cells or beads pass a laser one at a time.)

The nature of data set [11]: Total concentration in Lewis rat blood at 10 mg/kg, po bid after 24 hrs by LC/MS/MS analysis. It counts as ADME, organism-based. To be noted: read-out: Drug uptake.
The test system of data set [12] is Mus musculus. Kind of data set: In vivo inhibition of SPPL2a in mouse assessed as accumulation of CD74/p8 in splenocyte lysate at 150 mg/kg administered via oral gavage as single dose measured 16 hrs post dose by Western blot method. It counts as functional, organism-based. The procedure, abridged: as §1
The test system of data set [13] is Mus musculus. Kind of data set: In vivo inhibition of SPPL2a in mouse assessed as increase in CD74/p8 accumulation in splenocytes at 10 to 100 mg/kg, po administered as single dose measured after 4 hrs by Western blot method. It counts as functional, organism-based.
A short description of data set [14]: Total plasma concentration in mouse at 30 mg/kg, po administered as single dose after 4 hrs by LC/MS/MS analysis. It counts as ADME, organism-based.
For data set [15], the system named is Mus musculus. As to the kind of experiment: In vivo inhibition of mouse gamma-secretase assessed as effect on Hes1 mRNA level in jejunum up to 100 mg/kg, po administered as single dose by RT-PCR method. It counts as organism-based. The procedure, abridged: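 Thymus and jejunum excised into RNALater, 4 °C overnight, washed, frozen at −80 °C; total RNA from 10 mg tissue by MagNA Pure LC; Hes1 measured by TaqMan real-time PCR; significance by two-tailed heteroscedastic Student's t-test.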

The nature of data set [16]: Half life in Balb/c mouse at 5 mg/kg, iv by LC/MS/MS analysis. It counts as ADME, organism-based. The following applies: in vivo.

Activity calls are given as the source filed them. The rule behind the calls is not given here.

Consider `Cc1ncc(F)cc1NC(=O)C[C@H](C(=O)N[C@@H]1C(=O)N2CC3(CC3)CN2C(=O)c2ccccc21)C1CC1`, for which the values for the concentration at 24 h in [1], in data set [6] and in data set [11] were 3560 nM, 860 nM and 1390 nM, respectively. For the same compound, the inhibition in vivo at 10 mg/kg in the data set on Mus musculus [2] worked out at 50%. The same compound came in with a 50% inhibitory concentration (IC50) in data set [3] of 3.73 µM. For the same compound, in the data set with Mus musculus [4], the outcome was Active. Further, the inhibition result in the data set with Rattus norvegicus and in the data set with Mus musculus [8] was “Active” each time. For the same compound, the inhibition result (in data set [5]; in the data set on Mus musculus [7]) was “inactive” each time. For the same compound, the concentration at 16 h in [9] was found to be 136 nM. The result in the data set with Mus musculus [10] was inactive.
With `Cc1ccccc1NC(=O)C[C@@H](C)C(=O)N[C@@H]1C(=O)N2CCCN2Cc2ccccc21`, in the data set on Mus musculus [12], the inhibition entry was “Active”. Also, in the data set with Mus musculus [13], the result was Active. In [14], this compound yielded a concentration at 4 h of 500 nM. Besides, the Activity result with Mus musculus [15] is recorded as “Non-Toxic”. The half-life in data set [16] is 42 min.
